Measurements taken from ChEMBL document CHEMBL4402567, “Structure-Activity Relationship Studies on Diversified Salicylamide Derivatives as Potent Inhibitors of Human Adenovirus Infection” (J Med Chem, 2020).
Activity calls are given as the source filed them. The calls are words filed in the database; no cut-off is given here.

Legend:
Human adenovirus 5 [1] = assay: Antiviral activity against Human adenovirus 5 infected in 293beta5 cells assessed as inhibition of viral infection at 10 uM measured after 2 hrs post infection by GFP reporter gene assay relative to control; assay type: functional; settings: Human mastadenovirus C, 293beta5, 2 h
Human adenovirus 5 [2] = assay: Antiviral activity against Human adenovirus 5 infected in 293beta5 cells assessed as inhibition of plaque formation incubated for 7 days by GFP reporter gene assay; assay type: functional, organism-based; settings: Human mastadenovirus C, 293beta5, 168 h
Method in brief: (§1)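 HAdV5-GFP plaque assay in 293β5 cells at low MOI. Inhibition is expressed as percent of the infected control, with single-dose screening at 10 μM. Compounds giving >90% inhibition went on to IC50 determination. Values are means ± SD of triplicate samples from three independent experiments.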

Human adenovirus 5 [3] = assay: Antiviral activity against Human adenovirus 5 infected in human A549 cells assessed as inhibition of viral DNA replication by measuring number of viral DNA copies at 50 uM after 24 hrs by RT-qPCR analysis (reference value: 100 +/- 1.55%); assay type: functional; set-up: scale not given: the % may be the effect or the level left
Human adenovirus 5 [4] = assay: Antiviral activity against Human adenovirus 5 infected in human A549 cells assessed as inhibition of viral entry at 50 uM after 48 hrs by GFP reporter gene based assay relative to control; assay type: functional; settings: Human mastadenovirus C, A549, 48 h
Method in brief: (§2)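 Entry assay in A549 epithelial cells infected with HAdV5-GFP at high MOI, with compound present throughout and 48 h incubation. GFP expression is the read-out.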

[5] = Cytotoxicity against human A549 cells assessed as reduction in cell viability after 48 hrs by alamar blue assay; assay type: cell-based
Human adenovirus 5 [6] = assay: Antiviral activity against Human adenovirus 5 infected in 293beta5 cells assessed as inhibition of viral infection at 10 uM preincubated for 60 mins followed by viral infection by GFP reporter gene assay relative to control; assay type: functional; settings: Human mastadenovirus C
Human adenovirus 5 [7] = assay: Antiviral activity against Human adenovirus 5 infected in human A549 cells assessed as inhibition of viral entry after 48 hrs by GFP reporter gene based assay; assay type: functional, organism-based; settings: Human mastadenovirus C, A549, 48 h; method in brief: as §2
Human adenovirus 5 [8] = assay: Antiviral activity against Human adenovirus 5 infected in human A549 cells assessed as fold reduction in virus yield at 50 uM after 48 hrs endpoint dilution method relative to control; assay type: functional
Human adenovirus 5 [9] = assay: Antiviral activity against Human adenovirus 5 infected in 293beta5 cells assessed as inhibition of plaque formation at 10 uM incubated for 7 days by GFP reporter gene assay relative to control; assay type: functional; settings: Human mastadenovirus C, 293beta5, 168 h; method in brief: as §1
[10] = Selectivity index, ratio of CC50 for cytotoxicity against human A549 cells to IC50 for antiviral activity against Human adenovirus 5 infected in 293beta5 cells assessed as inhibition of plaque formation after 7 days; assay type: toxicity, cell-based; settings: read-out: Ratio CC50/IC50
Human adenovirus 5 [11] = assay: Antiviral activity against Human adenovirus 5 infected in human A549 cells asssessed as inhibition of viral entry by measuring nuclear-associated viral genome level at 50 uM after 45 mins by RT-PCR analysis (reference value: 100.24 +/- 2.77%); assay type: functional; set-up: scale not given: the % may be the effect or the level left
Method in brief: (§3)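 Nuclear HAdV genome levels in treated cells were quantified at 45 min post-infection and compared with DMSO-treated cells. […] Bars are means ± SD of triplicate samples.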

Human adenovirus 5 [12] = assay: Antiviral activity against Human adenovirus 5 infected in human A549 cells asssessed as inhibition of viral entry by measuring nuclear-associated viral genome level at 20 uM after 45 mins by RT-PCR analysis (reference value: 100.24 +/- 2.77%); assay type: functional; set-up: scale not given: the % may be the effect or the level left; method in brief: as §3
Human adenovirus 5 [13] = assay: Antiviral activity against Human adenovirus 5 infected in 293beta5 cells assessed as inhibition of viral replication at 10 uM after 20 mins post infection by GFP reporter gene assay relative to control; assay type: functional; settings: Human mastadenovirus C, 293beta5, 20 min
Human adenovirus 5 [14] = assay: Antiviral activity against Human adenovirus 5 infected in human A549 cells assessed as inhibition of viral DNA replication by measuring number of viral DNA copies at 20 uM after 24 hrs by RT-qPCR analysis (reference value: 100 +/- 1.55%); assay type: functional; set-up: scale not given: the % may be the effect or the level left
Human adenovirus 5 [15] = assay: Antiviral activity against Human adenovirus 5 infected in human A549 cells assessed as fold reduction in virus yield at 20 uM after 48 hrs endpoint dilution method relative to control; assay type: functional
Human adenovirus 5 [16] = assay: Antiviral activity against Human adenovirus 5 infected in 293beta5 cells assessed as reduction in inhibition of viral replication at 10 uM preincubated for 60 mins followed by viral infection by GFP reporter gene assay; assay type: functional, organism-based
Human adenovirus 5 [17] = assay: Antiviral activity against Human adenovirus 5 infected in human A549 cells assessed as inhibition of viral DNA replication by measuring number of viral DNA copies at 2 uM after 24 hrs by RT-qPCR analysis (reference value: 100 +/- 1.55%); assay type: functional; set-up: scale not given: the % may be the effect or the level left
Human adenovirus 5 [18] = assay: Antiviral activity against Human adenovirus 5 infected in human A549 cells asssessed as inhibition of viral entry by measuring nuclear-associated viral genome level at 2 uM after 45 mins by RT-PCR analysis (reference value: 100.24 +/- 2.77%); assay type: functional; set-up: scale not given: the % may be the effect or the level left; method in brief: as §3
Human adenovirus 5 [19] = assay: Antiviral activity against Human adenovirus 5 infected in human A549 cells assessed as fold reduction in virus yield at 2 uM after 48 hrs endpoint dilution method relative to control; assay type: functional
Human adenovirus 5 [20] = assay: Antiviral activity against Human adenovirus 5 infected in 293beta5 cells assessed as inhibition of viral infection at 5 uM measured after 20 to 40 mins post infection by GFP reporter gene assay relative to control; assay type: functional; set-up: scale not given: the % may be the effect or the level left
Human adenovirus 5 [21] = assay: Antiviral activity against Human adenovirus 5 infected in human A549 cells assessed as inhibition of viral DNA replication by measuring number of viral DNA copies at 10 uM after 24 hrs by RT-qPCR analysis (reference value: 100 +/- 1.55%); assay type: functional; set-up: scale not given: the % may be the effect or the level left
Human adenovirus 5 [22] = assay: Antiviral activity against Human adenovirus 5 infected in 293beta5 cells assessed as inhibition of viral infection at 10 uM measured after 5 to 10 mins post infection by GFP reporter gene assay relative to control; assay type: functional; set-up: scale not given: the % may be the effect or the level left
Human adenovirus 5 [23] = assay: Antiviral activity against Human adenovirus 5 infected in human A549 cells assessed as fold reduction in virus yield at 10 uM after 48 hrs endpoint dilution method relative to control; assay type: functional
Human adenovirus 5 [24] = assay: Antiviral activity against Human adenovirus 5 infected in human A549 cells asssessed as inhibition of viral entry by measuring nuclear-associated viral genome level at 10 uM after 45 mins by RT-PCR analysis (reference value: 100.24 +/- 2.77%); assay type: functional; set-up: scale not given: the % may be the effect or the level left; method in brief: as §3

SMILES	IC50 (Human adenovirus 5 [2]) [nM]	inhibition at 50 µM (Human adenovirus 5 [4]) [%]	CC50 at 48 h [5] [nM]	IC50 (Human adenovirus 5 [7]) [nM]	inhibition at 10 µM (Human adenovirus 5 [9]) [%]	selectivity ratio at 168 h [10]	other results
CC(C)[C@H](NC(=O)c1cc(Cl)ccc1NS(C)(=O)=O)C(=O)Nc1ccc([N+](=O)[O-])cc1Cl	680	99.1	174000	1380	99.1	256	inhibition at 10 µM (Human adenovirus 5 [1]): > 50%; Activity (Human adenovirus 5 [3]): 4.56%; inhibition at 10 µM (Human adenovirus 5 [6]): > 50%; fold change (FC) (Human adenovirus 5 [8]): 1; Activity (Human adenovirus 5 [11]): 16.68%
O=C(N[C@H](Cc1ccccc1)C(=O)Nc1ccc([N+](=O)[O-])cc1Cl)c1cc(Cl)ccc1O	300		77900	9700	100	260	Activity (Human adenovirus 5 [12]): 32.21%; inhibition at 10 µM (Human adenovirus 5 [13]): 50%; Activity (Human adenovirus 5 [14]): 25.78%; fold change (FC) (Human adenovirus 5 [15]): 528; Activity (Human adenovirus 5 [16]): Active
O=C(Nc1ccc([N+](=O)[O-])cc1F)c1cc(Cl)ccc1O	50		10900	1570		218	Activity (Human adenovirus 5 [17]): 75.85%; Activity (Human adenovirus 5 [18]): 57.6%; fold change (FC) (Human adenovirus 5 [19]): 1.8; Activity (Human adenovirus 5 [20]): 34%
O=C(Nc1ccc(C(F)(F)F)cc1Cl)c1cc(Cl)ccc1O	80	100		1670	100		Activity (Human adenovirus 5 [21]): 27.03%; Activity (Human adenovirus 5 [22]): 20%; fold change (FC) (Human adenovirus 5 [23]): 175; Activity (Human adenovirus 5 [24]): 46.53%
